# Bioassay records: PubChem, several laboratories
# Vif inh: inhibitors of HIV Vif; HEK293T cells, Vif self-association by quenched fluorescence, imaging, 24 h; inhibition, % at 7.49 µM; 340,000 tested, 0.35% active; AID 602346; in the data active means inhibition above about 50%, passing the limit was not always enough
# N-glyco inh: blocks N-linked glycosylation in D54 reporter cells; D54 ERlucT glycosylation luciferase reporter, 24 h; percent of 100 nM tunicamycin response; reporter increase, % at 12.5 µM; 360,000 tested, 0.23% active;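 active means mean luciferase reporter signal, scaled so untreated is 0 and the glycosylation-blocking control 100, at or above a set limit in every replicate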;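 further: luciferase carries N-glycosylation sites so blocking glycosylation raises the light; 0% = median of neutral control wells and 100% = median of 100 nM tunicamycin wells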
# MsrA inhibitor: inhibitors of bovine MsrA | purified bovine MsrA, absorbance read-out | inhibition, % at 15.5 µM | 360,000 tested, 0.75% active;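 further: 0% = vehicle wells with enzyme and 100% = reference inhibitor wells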
# aDG glyco act: increases alpha dystroglycan glycosylation; 360,000 tested, 0.22% active; AID 624168; activation, % at 10 µM; Pro5-aDG cells, alpha-DG glycosylation AlphaScreen (IIH6); 0% Pro5, 100% B10-LARGE cell signal;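 active means activation of at least 8% versus controls, or a plate z-score of at least 8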;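 further: Pro5 are CHO cells carrying HIG-tagged alpha-DG that lacks glycosylation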
# MsrA act: activators of bovine methionine sulfoxide reductase A. AID 602163. activation, % at 10.6 µM. purified bovine MsrA, absorbance read-out. 360,000 tested, 0.3% active; in the data active means activation above about 7.5%;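 further: 0% = vehicle and 100% = reference activator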
# UCH37 inh: blocks the human deubiquitinase UCH37 | Q9Y5K5 | purified proteasome/UCH37, Ub-AMC cleavage fluorescence | inhibition, % (test concentration not listed) | 330,000 tested, 0.33% active;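 active means mean inhibition over replicate wells above about 20%, limit read from the data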;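 further: 0% = compound-free wells with enzyme and 100% = wells lacking proteasome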
# Target sequence (Q9Y5K5 whole entry, looked up): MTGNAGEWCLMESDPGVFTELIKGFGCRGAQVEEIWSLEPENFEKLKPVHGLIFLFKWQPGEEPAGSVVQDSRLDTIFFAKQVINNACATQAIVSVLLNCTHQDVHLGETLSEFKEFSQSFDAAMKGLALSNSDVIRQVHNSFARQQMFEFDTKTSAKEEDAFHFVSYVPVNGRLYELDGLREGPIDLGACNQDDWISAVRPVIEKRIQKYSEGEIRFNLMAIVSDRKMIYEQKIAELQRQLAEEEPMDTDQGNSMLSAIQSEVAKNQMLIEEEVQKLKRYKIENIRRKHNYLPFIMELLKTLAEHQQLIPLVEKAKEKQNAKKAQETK
#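 Test system – human UCH37 enzyme supplied as purified proteasome complex · Incubation – 30 min preincubation with enzyme, 25 min cleavage at room temperature · Detection – AMC fluorescence from Ub-AMC cleavage, excitation 355 nm, emission 460 nm · Benchmarks – no-proteasome wells (full inhibition) and compound-free wells (no inhibition)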
# MsrA conf: bovine MsrA inhibition, confirmed | shares compounds with MsrA inhibitor | purified bovine MsrA, absorbance read-out | inhibition, % at 15.5 µM | 2,300 tested, 41% active | AID 651822;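 further: coupled to thioredoxin reductase with NADPH and selenocystamine and DMSO as substrate; 0% = vehicle only and 100% = full effect of reference inhibitor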
# The depositor's hits bear a star; x = not tested or not shown. Sampled rows, rich in hits. Any-hit rate of the full collection: about 1.9%. Unless noted, no stated cut-off is given here; in the data, active means inhibition above about 4.5%; inactive means the rest.
SMILES,Vif inh,N-glyco inh,MsrA inhibitor,aDG glyco act,MsrA act,UCH37 inh,MsrA conf
COc1ccccc1/C=N/NC(=O)c1sc(C)nc1C,11,4,5.1*,0,-6,x,1
COc1ccc(C2C(C#N)=C(N)Oc3cc(N)ccc32)cc1 (configuration not stated),-7,1,1,0,0,-3,x
O=C(CN(Cc1ccco1)C(=O)Cn1nnc(-c2ccc(F)cc2)n1)NC1CCCC1,x,-1,0,0,-2,2,x
Cc1ccc(C=NNC(=O)c2nnn(-c3nonc3N)c2CSc2ccccc2)cc1,x,x,x,x,x,3,x
O=C(NN=Cc1ccc(Br)s1)c1ccco1,x,x,x,x,x,12,x
Cn1cc(C(=O)NN=CC2=C(N3CCOCC3)/C(=C/c3ccc([N+](=O)[O-])cc3)CC2)ccc1=O,x,x,x,x,x,2,x
COc1cccc(OCCn2c(C)c(C=Nn3cnnc3)c3ccccc32)c1,x,x,x,x,x,5,x
O=C(NN=C/C=C/c1ccccc1)c1ccc(Br)cc1,x,x,x,x,x,0,x
O=C1OC(c2ccccc2)=N/C1=C\C=C\c1ccccc1[N+](=O)[O-],-22,2,2,0,-7,5,x
COc1cc(/C=N/NC(=O)c2cccc(C(=O)N/N=C/c3ccc(O)c(OC)c3)n2)ccc1O,4,1,6.6*,0,-3,x,3
COC(=O)c1ccc(C=NNC(=O)c2c(C)nc3ccc(Cl)cn23)cc1,x,x,x,x,x,3,x
COc1ccc(C=CC(C)=NNC(=O)c2ccncc2)cc1,10,1,5.3*,0,-4,17,6.0*
CC1(C)CC(NNCCC#N)=CC(=[N+]2CCCC2)C1,1,-1,0,0,-2,0,x
COc1cccc(/C=N/NC(=O)c2cc3c(OC)c(OC)ccc3[nH]2)c1OC,3,20,6.3*,-1,-6,x,4.6*
O=C(NNC(=S)NC(=O)c1ccco1)c1ccc(NC(=O)c2ccccc2)cc1,1,-2,5.2*,1,0,2,3
Cc1sc(NN=Cc2cccnc2)nc1-c1ccc(Cl)cc1,x,x,x,x,x,2,x
COc1ccc(C=NNc2nc(Nc3ccccc3)nc(N3CCCC3)n2)cc1[N+](=O)[O-],x,x,x,x,x,5,x
CN1c2ccccc2C(O)=C(C(=S)Nc2ccccc2)S1(=O)=O,-1,1,5.3*,0,-21,16,6.1*
NC(=O)C1CCCN(C(=O)c2cccc(S(=O)(=O)N3CCCCCC3)c2)C1 (configuration not stated),-5,2,0,0,-3,1,x
CN(C)c1ccc(C(=O)C=Cc2ccc([N+](=O)[O-])cc2)cc1,2,2,1,1,-2,x,x
C[n+]1ccccc1/C=C/c1ccc(C#N)cc1,7,-2,6.5*,0,-2,4,5.6*
CCOC(=O)c1c(NC(=O)COC(=O)/C=C/c2ccco2)sc2c1CC(C)(C)NC2(C)C,3,-7,8.7*,0,-3,2,15*
CCN(Cc1ccccc1)c1ccc(/C=N/NS(=O)(=O)c2ccc(C)c([N+](=O)[O-])c2)cc1,4,-4,4.8*,0,-13,x,2
O=C(ON=C1CCCc2occc21)c1ccc(Cl)cc1Cl,x,x,x,x,x,6,x
S=c1[nH]c2ccccc2n2c(=S)[nH]nc12,-7,-1,4,0,6,17,x
SMILES,Vif inh,N-glyco inh,MsrA inhibitor,aDG glyco act,MsrA act,UCH37 inh,MsrA conf
O=C1C=C(/C=C/c2ccccc2)C[C@@H](c2ccc(F)cc2)C1,-9,-1,2,0,-3,0,x
COc1ccc(C=NNC(=O)c2ccc(COc3cccc4cccnc34)cc2)cc1OC,x,x,x,x,x,-12,x
Cc1ccc(OCC(=O)N/N=C/C=C/c2ccco2)cc1,x,6,4.7*,0,-11,x,2
NS(=O)(=O)c1ccc(N/N=C/c2cn(-c3ccccc3)nc2-c2cccs2)cc1,-7,-2,7.0*,1,-4,x,2
CCOC(=O)c1c(NC(=O)C(=O)N/N=C/c2ccc(O)c(OC)c2)sc2c1CCCCC2,-1,3,5.0*,0,-1,x,3
CN(C)c1ccc(C=NNC(=O)CCc2nc3ccccc3[nH]2)cc1,x,x,x,x,x,-84,x
COc1cc(C)c2occ(C(C)=NO)c2c1,x,x,x,x,x,-1,x
CC1(C)CC(N2CCCC2)=CC(=[N+]2CCCCC2)C1,-1,2,5.7*,0,-6,8,3
CCOC(=O)Cc1csc(NC(=O)/C=C/c2ccco2)n1,4,-1,7.8*,0,-7,14,4.6*
Cc1ccc(/C=N/n2c(C3CCCCC3)n[nH]c2=S)cc1,-11,0,7.8*,0,0,x,4
COc1ccc(-c2noc(CCC(=O)NCc3cccnc3)n2)cc1,-3,-1,-1,0,-1,2,x
COc1cc(/C=C/C(=O)Nc2ccncc2)cc(OC)c1OC,0,3,4.7*,0,-3,-160,3
COc1cc(C=NNC(=O)c2cccc(C)c2)ccc1OCC(=O)Nc1ccccc1,x,x,x,x,x,4,x
C[n+]1ccccc1/C=C/c1ccc(F)c(F)c1,-2,-2,4,0,-2,9,x
CCC(=O)Nc1cccc(-c2cc3ccccc3oc2=O)c1,-29,-6,2,0,-8,2,x
O=C(/C=C/c1cccs1)Nc1cccc(NC(=O)/C=C/c2cccs2)n1,-4,-15,7.4*,-1,-11,-17,6.0*
O=C(O)c1ccc(N/N=C/c2cccc3nccnc23)cc1,0,-2,5.3*,0,-8,x,4
CCOC(C)=Nn1c2nc3ccccc3nc2c2c(=O)n(CC(C)C)c(C)nc21,x,x,x,x,x,5,x
S=C(N/N=C/c1ccc2ncccc2c1)Nc1cccnc1,8,-10,7.2*,0,3,x,4
COc1ccc(O)c(/C=N/Nc2nc3ccccc3[nH]2)c1,0,2,5.8*,0,-2,x,4
C=C1C(=O)O[C@H]2[C@H]1[C@H](OC(=O)/C(C)=C\C)C[C@]1(CO1)[C@@H]1[C@H](OC(C)=O)C=C(C)[C@]21O,8,11,0,1,-3,x,x
O=C(O)c1ccc(N(c2ccccc2)c2ccccc2)cc1,10,0,5.1*,0,-5,-51,2
CCN(CC)c1ccc(/C=N/NS(=O)(=O)c2cccc([N+](=O)[O-])c2)cc1,8,0,5.4*,0,-7,x,3
CCOc1cc(/C=C2/N=C(c3ccc4c(c3)OCO4)OC2=O)ccc1OC(C)=O,-3,4,1,0,-3,-16,x
O=c1nc(N2CCOCC2)nc(N/N=C/c2ccc3c(c2)OCO3)[nH]1,3,3,5.5*,0,-2,x,2
COc1cc(/C=N/NC(=O)c2cn(-c3cccc(C)n3)cn2)ccc1O,0,7,4.7*,0,-6,x,4
O=C(O)C1CCN(c2nc(-c3ccccc3)nc3c2oc2ccccc23)CC1,-16,3,0,0,1,5,x
COc1ccc(CC(=O)NN=Cc2cccnc2)cc1OC,x,x,x,x,x,0,x
